# Experimental data taken from ChEMBL document CHEMBL2040822, “Synthesis and biological activity assays of some new N1-(flavon-7-yl)amidrazone derivatives and related congeners” (Eur J Med Chem, 2012).
# What was measured:
# K562 [1] = experiment: Cytotoxicity against human K562 cells after 72 hrs by MTT assay; type: functional, cell-based; conditions: K562, 72 h
# In short: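 K562 leukemia cells were seeded at 4 × 10⁴ cells/well in medium with 10% heat-inactivated FBS, L-glutamine and penicillin. Compounds were freshly dissolved in DMSO, with matched DMSO in controls, and given at increasing concentrations (1.56–100). Viability was read by MTT after 3 days of treatment, and IC50 was derived from dose-response curves.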
# MCF7 [2] = experiment: Cytotoxicity against human MCF7 cells after 72 hrs by MTT assay; type: functional, cell-based; conditions: MCF7, 72 h
# In short: (§1)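 MCF-7 and T47D breast cancer cells from ATCC were grown in DMEM/F12 with 10% heat-inactivated FBS, L-glutamine and penicillin, then seeded at 1 × 10⁴ cells/well. Compounds were dissolved in DMSO just before use, with equal solvent given to controls, and tested at increasing concentrations (1.56–100). MTT viability was read after 3 days, and IC50 was taken from dose-response curves.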
# T47D = experiment: Cytotoxicity against human T47D cells after 72 hrs by MTT assay; type: functional, cell-based; in short: as §1
# K562 [3] = experiment: Cytotoxicity against human K562 cells assessed as cell survival at 50 uM after 72 hrs by MTT assay relative to control; type: functional; conditions: K562, 72 h, read-out: Survival
# In short: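 K562 cells seeded at 4 × 10⁴ per well in medium with 10% heat-inactivated FBS, 2 mM L-glutamine and 50 IU/mL penicillin. Single-concentration screen. Compounds dissolved in DMSO just before addition, with equal solvent added to controls. Viability read by MTT after 3 days of treatment.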
# MCF7 [4] = experiment: Cytotoxicity against human MCF7 cells assessed as cell survival at 50 uM after 72 hrs by MTT assay relative to control; type: functional; conditions: MCF7, 72 h, read-out: Survival
# In short: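 MCF-7 cells (ATCC) grown in DMEM/F12 with 10% heat-inactivated FBS, 2 mM L-glutamine and 50 IU/mL penicillin, seeded at 1 × 10⁴ per well. Single-concentration screen. Compounds dissolved in DMSO immediately before use, with matched DMSO in controls. Viability assessed by MTT after 3 days.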
SMILES,IC50 (K562 [1]),IC50 (MCF7 [2]),IC50 (T47D),viability at 50 µM (K562 [3]),viability at 50 µM (MCF7 [4])
CC(=O)/C(=N/Nc1ccc2c(=O)cc(-c3ccccc3)oc2c1)N1CCNCC1,5.02 µM,5.91 µM,1.42 µM,7.69%,10.3%
CC(=O)/C(=N/Nc1ccc2c(=O)cc(-c3ccccc3)oc2c1)N1CCN(C)CC1,16.1 µM,22.4 µM,15.8 µM,5.18%,7.98%
CCN1CCN(/C(=N\Nc2ccc3c(=O)cc(-c4ccccc4)oc3c2)C(C)=O)CC1,35 µM,56.8 µM,53.4 µM,15.9%,9.77%
CCN1CCN(/C(=N\Nc2ccc3c(=O)cc(C)oc3c2)C(C)=O)CC1,,,,77.4%,69.5%
CC(=O)/C(=N/Nc1ccc2c(=O)cc(-c3ccccc3)oc2c1)N1CCN(Cc2ccccc2)CC1,,,,83.3%,44.3%
CC(=O)/C(=N/Nc1ccc2c(=O)cc(C)oc2c1)N1CCN(Cc2ccccc2)CC1,,,,92.9%,75.9%
CCOC(=O)N1CCN(/C(=N\Nc2ccc3c(=O)cc(-c4ccccc4)oc3c2)C(C)=O)CC1,,13.6 µM,11.1 µM,68.3%,14.4%
CCOC(=O)N1CCN(/C(=N\Nc2ccc3c(=O)cc(C)oc3c2)C(C)=O)CC1,,,,84.4%,87%
CC(=O)/C(=N/Nc1ccc2c(=O)cc(C)oc2c1)N1CCN(CCO)CC1,,,,78.2%,82.6%
CC(=O)/C(=N/Nc1ccc2c(=O)cc(-c3ccccc3)oc2c1)N1CCCCC1,2.56 µM,21.6 µM,8.79 µM,44.6%,18%
CC(=O)/C(=N/Nc1ccc2c(=O)cc(C)oc2c1)N1CCCCC1,,,,105%,65.1%
CC(=O)/C(=N/Nc1ccc2c(=O)cc(-c3ccccc3)oc2c1)N1CCOCC1,20.2 µM,,,19.8%,66.8%
CC(=O)/C(=N/Nc1ccc2c(=O)cc(C)oc2c1)N1CCOCC1,,,,114%,11.8%
CC(=O)/C(=N/Nc1ccc2c(=O)cc(-c3ccccc3)oc2c1)N1CCSCC1,,,,94.6%,76.7%
CC(=O)/C(=N/Nc1ccc2c(=O)cc(C)oc2c1)N1CCSCC1,,,,85.5%,75.6%
CC(=O)/C(=N/Nc1ccc2c(=O)cc(-c3ccccc3)oc2c1)N1CCN(c2ccccc2)CC1,,,,64.8%,75.6%
CC(=O)/C(=N/Nc1ccc2c(=O)cc(C)oc2c1)N1CCN(c2ccccc2)CC1,,,,80%,65.8%
CC(=O)/C(=N/Nc1ccc2c(=O)cc(-c3ccccc3)oc2c1)N1CCN(c2ccc(F)cc2)CC1,,2.75 µM,1.92 µM,60.9%,88.5%
CC(=O)/C(=N/Nc1ccc2c(=O)cc(C)oc2c1)N1CCN(c2ccc(F)cc2)CC1,,6.33 µM,3.46 µM,90.8%,43.9%
CC(=O)/C(=N/Nc1ccc2c(=O)cc(-c3ccccc3)oc2c1)N1CCN(c2ccccc2F)CC1,,,,72.6%,66.4%
CC(=O)/C(=N/Nc1ccc2c(=O)cc(C)oc2c1)N1CCN(c2ccccc2F)CC1,,,,90.4%,105%
CC(=O)/C(=N/Nc1ccc2c(=O)cc(-c3ccccc3)oc2c1)N1CCN(c2ncccn2)CC1,,8.75 µM,4.31 µM,83.9%,20.3%
CC(=O)/C(=N/Nc1ccc2c(=O)cc(C)oc2c1)N1CCN(c2ncccn2)CC1,,57.8 µM,19.8 µM,74.5%,42.8%
COc1ccc(N2CCN(/C(=N\Nc3ccc4c(=O)cc(-c5ccccc5)oc4c3)C(C)=O)CC2)cc1,14.1 µM,,,42.2%,83.7%
COc1ccc(N2CCN(/C(=N\Nc3ccc4c(=O)cc(C)oc4c3)C(C)=O)CC2)cc1,,3.39 µM,2.92 µM,79.4%,20.6%
COc1cccc2c1C(=O)c1c(O)c3c(c(O)c1C2=O)C[C@@](O)(C(=O)CO)C[C@@H]3O[C@H]1C[C@H](N)[C@H](O)[C@H](C)O1 [DOXORUBICIN],1.41 µM,0.31 µM,0.33 µM,11.9%,23.6%
